According to ChEMBL document CHEMBL1146596, “New lupane derived compounds with pro-apoptotic activity in cancer cells: synthesis and structure-activity relationships” (2003):

How the values were obtained:
CCRF-CEM [1] = experiment: Cytotoxicity against chemosensitive CEM-T lymphoblastc leukemia cell line.; format: functional, Homo sapiens
How it was run: (§1)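 Cells were kept in DMEM/RPMI 1640 with 10% fetal calf serum, 2 mM glutamine and antibiotics. They were seeded at 2500–30 000 cells/well according to growth characteristics and preincubated 24 h at 37 °C, 5% CO2. Four-fold compound dilutions were tested in duplicate for 72 h. MTT was then added for 1–4 h, the formazan was dissolved in 10% SDS (pH 5.5) overnight, and OD was read at 540 nm. Survival was taken relative to mean control, and TCS50 was derived from dose–response curves.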

A549 = experiment: Tested for cytotoxicity against human lung adenocarcinoma A549 cell line; format: functional; how it was run: as §1
B16 [2] = experiment: Tested for cytotoxicity against mouse melanoma B16 cell line; format: functional; how it was run: as §1
BT-549 = experiment: Tested for cytotoxicity against human breast cancer BT549 cell line; format: functional; how it was run: as §1
CCRF-CEM [3] = experiment: Tested for cytotoxicity against human T-lymphoblastic leukemia CEM cell line; format: functional; how it was run: as §1
CEM-DNR [4] = experiment: Tested for cytotoxicity against human T-lymphoblastic leukemia CEM-DNR 1/C2 cell line; format: functional; how it was run: as §1
CEM-DNR [5] = experiment: Tested for cytotoxicity against human T-lymphoblastic leukemia CEM-DNR bulk cell line; format: functional; how it was run: as §1
CEM-VCR 1/D/5 = experiment: Tested for cytotoxicity against human T-lymphoblastic leukemia CEM-VCR 1/D5 cell line; format: functional; how it was run: as §1
CEM-VCR 1/F3 = experiment: Tested for cytotoxicity against human T-lymphoblastic leukemia CEM-VCR 1/F3 cell line; format: functional; how it was run: as §1
CEM-VCR = experiment: Tested for cytotoxicity against human T-lymphoblastic leukemia CEM-VCR bulk cell line; format: functional; how it was run: as §1
DU-145 = experiment: Tested for cytotoxicity against human prostate cancer DU145 cell line; format: functional; how it was run: as §1
HT-29 = experiment: Tested for cytotoxicity against human colon cancer HT-29 cell line; format: functional; how it was run: as §1
HepG2 = experiment: Tested for cytotoxicity against human hepatocellular carcinoma HepG2 cell line; format: functional; how it was run: as §1
K562 [6] = experiment: Tested for cytotoxicity against human […] leukemia K562 cell line; format: functional; how it was run: as §1
K562 [7] = experiment: Tested for cytotoxicity against human […] leukemia K562-ARA-C cell line; format: functional; how it was run: as §1
K562 [8] = experiment: Tested for cytotoxicity against human […] leukemia K562-CdA cell line; format: functional; how it was run: as §1
K562 [9] = experiment: Tested for cytotoxicity against human […] leukemia K562-FLU D-CEM cell line; format: functional
How it was run: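 Cytotoxicity by MTT in fludarabine-resistant K562 subline (K562-FLUD), cultured in DMEM/RPMI 1640 with 10% fetal calf serum. Cells seeded at 2500–30 000/well, preincubated 24 h at 37 °C, 5% CO2. Fourfold dilutions in duplicate, 72 h exposure. MTT 1–4 h, formazan dissolved in 10% SDS overnight, OD 540 nm. Survival relative to control; TCS50 taken from dose–response curves.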

K562 [10] = experiment: Tested for cytotoxicity against human […] leukemia K562-GEM cell line; format: functional; how it was run: as §1
SK-MEL3 = experiment: Tested for cytotoxicity against human melanoma MEL-3 cell line; format: functional; how it was run: as §1
MDA-MB-238 = experiment: Tested for cytotoxicity against human breast cancer MDA-MB-238 cell line; format: functional; how it was run: as §1
LNCaP = experiment: Tested for cytotoxicity against human prostate cancer LNCaP cell line; format: functional; how it was run: as §1
MCF7 = experiment: Tested for cytotoxicity against human breast cancer MCF-7 cell line; format: functional; how it was run: as §1
NIH3T3 = experiment: Tested for cytotoxicity against mouse immortalized fibroblast NIH3T3 cell line; format: functional; how it was run: as §1
OVCAR-3 = experiment: Tested for cytotoxicity against human ovarian cancer OVCAR-3 cell line; format: functional; how it was run: as §1
SAOS-2 = experiment: Tested for cytotoxicity against human […] Saos2 cell line; format: functional; how it was run: as §1
SW-620 = experiment: Tested for cytotoxicity against human colon cancer SW620 cell line; format: functional; how it was run: as §1
U-87 MG = experiment: Tested for cytotoxicity against human glioblastoma U87MG cell line; format: functional, U-87MG ATCC; how it was run: as §1
U2OS = experiment: Tested for cytotoxicity against human osteosarcoma U2OS cell line; format: functional; how it was run: as §1
Homo sapiens = organism: Homo sapiens; experiment: Tested for cytotoxicity against human normal lymphocytes; format: functional; how it was run: as §1
B16 [11] = experiment: Tested for cytotoxicity against mouse melanoma B16F cell line; format: functional; how it was run: as §1

CC(=O)O[C@H]1CC[C@]2(C)[C@H]3CC[C@@H]4C(=O)[C@]5(CC[C@@]4(C)[C@]3(C)CC[C@H]2C1(C)C)COC(=O)C5
TCS50 (CCRF-CEM [1]): >250 µM

CC(=O)OC[C@@]1(C(=O)C(=O)C(=O)C(C)C)CC[C@]2(C)[C@H](CC[C@@H]3[C@@]4(C)CC[C@H](OC(C)=O)C(C)(C)[C@@H]4CC[C@]32C)C1=O
TCS50 (CCRF-CEM [1]): 71 µM

CC(=O)O[C@H]1CC[C@]2(C)[C@H]3CC[C@@H]4C(=O)[C@@](CC(=O)C(=O)C(C)C)(C(=O)OCOC(=O)C(C)(C)C)CC[C@@]4(C)[C@]3(C)CC[C@H]2C1(C)C
TCS50 (CCRF-CEM [1]): >250 µM

CC(=O)OCOC(=O)[C@@]1(CC(=O)C(=O)C(C)C)CC[C@]2(C)[C@H](CC[C@@H]3[C@@]4(C)CC[C@H](OC(C)=O)C(C)(C)[C@@H]4CC[C@]32C)C1=O
TCS50 (CCRF-CEM [1]): 18 µM

CC(=O)O[C@H]1CC[C@]2(C)[C@H]3CC[C@@H]4C(=O)CCC[C@@]4(C)[C@]3(C)CC[C@H]2C1(C)C
TCS50 (CCRF-CEM [1]): >250 µM

CC(=O)OC[C@@]12CC[C@]3(C)[C@H](CC[C@@H]4[C@@]5(C)CC[C@H](OC(C)=O)C(C)(C)[C@@H]5CC[C@]43C)C1=C(C(C)C)C(=O)OC2=O
TCS50 (CCRF-CEM [1]): >250 µM

COC(=O)C[C@]1(C(=O)OCOC(=O)C(C)(C)C)CC[C@]2(C)[C@H](CC[C@@H]3[C@@]4(C)CC[C@H](OC(C)=O)C(C)(C)[C@@H]4CC[C@]32C)C1=O
TCS50 (CCRF-CEM [1]): 99 µM

CC(=O)O[C@H]1CC[C@]2(C)[C@H]3CC[C@@H]4C5=C(C(C)C)C(=O)C[C@]5(CO)CC[C@@]4(C)[C@]3(C)CC[C@H]2C1(C)C
TCS50 (CCRF-CEM [1]): 232 µM

COC(=O)[C@@]12CC[C@]3(C)[C@H](CC[C@@H]4[C@@]5(C)CC[C@H](OC(C)=O)C(C)(C)[C@@H]5CC[C@]43C)C1=C(C(C)C)C(=O)OC2=O
TCS50 (CCRF-CEM [1]): 127 µM

COC(=O)[C@@]1(CC(=O)O)CC[C@]2(C)[C@H](CC[C@@H]3[C@@]4(C)CC[C@H](OC(C)=O)C(C)(C)[C@@H]4CC[C@]32C)C1=O
TCS50 (CCRF-CEM [1]): 110 µM

CC(=O)OC[C@]12C=CC(C(C)C)=C1[C@H]1CC[C@@H]3[C@@]4(C)CC[C@H](OC(C)=O)C(C)(C)[C@@H]4CC[C@@]3(C)[C@]1(C)CC2
TCS50 (CCRF-CEM [1]): >250 µM

COC(=O)C[C@@H]1CC[C@]2(C)[C@H](CC[C@@H]3[C@@]4(C)CC[C@H](OC(C)=O)C(C)(C)[C@@H]4CC[C@]32C)C1=O
TCS50 (CCRF-CEM [1]): 106 µM

COC(=O)[C@@]12CC[C@]3(C)[C@H](CC[C@@H]4[C@@]5(C)CC[C@H](OC(C)=O)C(C)(C)[C@@H]5CC[C@]43C)C1=C(C(C)C)C(=O)C2
TCS50 (CCRF-CEM [1]): 20.4 µM

C=C(C)[C@@H]1CC[C@]2(C(=O)O)CC[C@]3(C)[C@H](CC[C@@H]4[C@@]5(C)CC[C@H](O)C(C)(C)[C@@H]5CC[C@]43C)[C@@H]12 [BETULINIC ACID]
TCS50 (A549): 79.3 µM
TCS50 (B16 [2]): 30.5 µM
TCS50 (BT-549): >250 µM
TCS50 (CCRF-CEM [3]): >250 µM
TCS50 (CEM-DNR [4]): >250 µM
TCS50 (CEM-DNR [5]): >250 µM
TCS50 (CCRF-CEM [1]): 20 µM
TCS50 (CEM-VCR 1/D/5): 24.1 µM
TCS50 (CEM-VCR 1/F3): 19.1 µM
TCS50 (CEM-VCR): 68.5 µM
TCS50 (DU-145): 241 µM
TCS50 (HT-29): >250 µM
TCS50 (HepG2): 3.61 µM
TCS50 (K562 [6]): 53.9 µM
TCS50 (K562 [7]): >250 µM
TCS50 (K562 [8]): >250 µM
TCS50 (K562 [9]): >250 µM
TCS50 (K562 [10]): 101 µM
TCS50 (SK-MEL3): 2.65 µM
TCS50 (MDA-MB-238): 195 µM
TCS50 (LNCaP): 244 µM
TCS50 (MCF7): 194 µM
TCS50 (NIH3T3): >250 µM
TCS50 (OVCAR-3): 164 µM
TCS50 (SAOS-2): >250 µM
TCS50 (SW-620): >250 µM
TCS50 (U-87 MG): >228 µM
TCS50 (U2OS): >250 µM
TCS50 (Homo sapiens): >250 µM
TCS50 (B16 [11]): 4.6 µM

CCOC[C@@H]1CC[C@]2(C)[C@H](CC[C@@H]3[C@@]4(C)CC[C@H](OC(C)=O)C(C)(C)[C@@H]4CC[C@]32C)C1=O
TCS50 (CCRF-CEM [1]): 50 µM

CC(=O)O[C@H]1CC[C@]2(C)[C@H]3CC[C@@H]4C5=C(C(C)C)C(=O)C[C@]5(C(=O)O)CC[C@@]4(C)[C@]3(C)CC[C@H]2C1(C)C
TCS50 (CCRF-CEM [1]): >250 µM

C=C1CC[C@]2(C)[C@H](CC[C@@H]3[C@@]4(C)CC[C@H](OC(C)=O)C(C)(C)[C@@H]4CC[C@]32C)C1=O
TCS50 (CCRF-CEM [1]): >250 µM
